Results from ChEMBL document CHEMBL1122456, “Structure-activity relationships for activation of adenylate cyclase by the diterpene forskolin and its derivatives” (J Med Chem, 1983).

Key:
Type in all cases: functional
[1] = species on record: Rattus norvegicus; assay: Concentration required to activate rat cerebral cortical adenylate cyclase activity elicited by 200 uM forskolin
Procedure, shortened: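 Fresh crude cortical membranes from male Sprague-Dawley rats (150-175 g). Incubated in 50 mM Tris-HCl pH 7.5 with 1.0 mM IBMX, 5 mM MgCl2, 0.1 mM ATP plus [α-32P]ATP, 0.2 mM EGTA, and a creatine phosphate/creatine kinase regenerating system. About 100 μg protein per assay, 30 °C for 10 min, stopped with TCA, [32P]cAMP isolated. Run in triplicate. EC50 taken from ≥2 curves over 0.01–200 μM. Where full activation was not reached, EC50 is the concentration giving 50% of the maximal activity with 200 μM forskolin.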

[2] = species on record: Oryctolagus cuniculus; assay: Percent stimulation of adenylate cyclase determined in rabbit heart membranes at 5 uM of compound as compared to 5 uM of forskolin; details: Membrane
[3] = species on record: Cavia porcellus; assay: Percent conversion of total labeled nucleotides to cyclic AMP, determined in guinea pig cerebral cortical vesicular entities at 200 uM concentration
Procedure, shortened: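 Gray-matter cortex slices from male NIH guinea pigs (300 g) homogenized in O2/CO2-gassed KRB, pH 7.4. The 1000g pellet was labeled with [3H]adenine for 30 min at 37 °C, washed, post-incubated 15 min at 37 °C, and aliquoted. Aliquots were equilibrated 10 min at 37 °C, then given compound at 200 μM for 10 min at 30 °C and stopped with TCA. Read-out is labeled cAMP as percent of total labeled adenine nucleotides, reported as mean ± SEM.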

Compound	EC50 [1]	Stimulation [2]	Conversion [3]
C=C[C@@]1(C)CC(=O)[C@@]2(O)[C@H](O1)C(OC(=O)N(CC)CC)C(O)[C@H]1C(C)(C)CC[C@H](O)C12C (some centres undefined)	200 µM	59%	0.84%
CC(=O)OC1C(O)[C@H]2C(C)(C)CC[C@H](O)C2(C)[C@@]23OC(CO)[C@@](C)(CC2=O)O[C@H]13 (some centres undefined)		0%	0.18%
C=C[C@@]1(C)CC(=O)[C@@]2(O)[C@H](O1)C(OC(C)=O)C(=O)[C@H]1C(C)(C)CCC(=O)C12C (some centres undefined)		0%	0.17%
C=C[C@@]1(C)CC(=O)[C@H]2[C@H](O1)C(OC(C)=O)C(O)[C@H]1C(C)(C)CC[C@H](O)C21C (some centres undefined)	100 µM	46%	0.84%
C=C[C@@]1(C)CC(=O)[C@@]2(O)[C@H](O1)C(OC(=O)c1cc(OC)c(OC)c(OC)c1)C(O)[C@H]1C(C)(C)CC[C@H](O)C12C (some centres undefined)	> 25 µM	31%	0.26%
C=C[C@@]1(C)CC(=O)[C@H]2[C@H](O1)C(OC(C)=O)C(O)[C@H]1C(C)(C)CCCC21C (some centres undefined)		1%	0.18%
C=C[C@@]1(C)CC(=O)[C@@]2(O)[C@H](O1)C(OS(=O)(=O)c1ccc(C)cc1)C(O)[C@H]1C(C)(C)CC[C@H](O)C12C (some centres undefined)	> 25 µM	5%	0.16%
C=C[C@@]1(C)CC(=O)[C@@]2(O)[C@H](O1)C(OC(=O)OCC)C(O)[C@H]1C(C)(C)CC[C@H](O)C12C (some centres undefined)	8 µM	60%	4.01%
C=C[C@@]1(C)CC(=O)[C@@]2(O)[C@H](O1)C(OC(C)=O)C(O)[C@H]1C(C)(C)CCC(=O)C12C (some centres undefined)	200 µM	47%	0.76%
C=C[C@@]1(C)CC(=O)[C@@]2(O)[C@H](O1)C(OC=O)C(O)[C@H]1C(C)(C)CC[C@H](O)C12C (some centres undefined)	150 µM	52%	0.47%
C=C[C@@]1(C)C[C@H](O)[C@@]2(O)[C@H](O1)C(OC(C)=O)C(O)[C@H]1C(C)(C)CC[C@H](O)C12C (some centres undefined)	50 µM	49%	0.97%
C=C[C@@]1(C)CC(=O)[C@@]2(O)[C@H](O1)C(OC(C)=O)C(O)[C@H]1C(C)(C)CC[C@H](O)C12C (some centres undefined)	8 µM	100%	4.4%
C=C[C@@]1(C)CC(=O)[C@@]2(O)[C@H](O1)C(OC(C)=O)C(OC(C)=O)[C@H]1C(C)(C)CC[C@H](OC(C)=O)C12C (some centres undefined)	> 200 µM	20%	0.47%
CC(=O)OC1C(O)[C@H]2C(C)(C)CC[C@H](O)C2(C)[C@@]2(O)C(=O)C[C@](C)(C3CO3)O[C@H]12 (some centres undefined)		5%	0.22%
C=C[C@@]1(C)C[C@@H](O)[C@H]2[C@H](O1)C(O)C(O)[C@H]1C(C)(C)CC[C@H](O)C21C (some centres undefined)		1.6%	0.41%
C=C[C@@]1(C)CC(=O)[C@@]23OC(=O)O[C@H]4CCC(C)(C)[C@H](C5OC(=O)OC5[C@H]2O1)C43C (some centres undefined)		1%	0.25%
C=C[C@@]1(C)CC(=O)[C@@]2(O)[C@H](O1)C(O)C(O)[C@H]1C(C)(C)CC[C@H](O)C12C (some centres undefined)	20 µM	51%	1.37%
C=C[C@@]1(C)CC(=O)[C@@]23OS(=O)O[C@H]4CCC(C)(C)[C@H](C(O)C(OC(C)=O)[C@H]2O1)C43C (some centres undefined)	> 200 µM	28%	1.2%
CC[C@@]1(C)CC(=O)[C@@]2(O)[C@H](O1)C(OC(C)=O)C(O)[C@H]1C(C)(C)CC[C@H](O)C12C (some centres undefined)	100 µM	49%	0.97%
C=C[C@@]1(C)CC(=O)[C@@]2(O)[C@H](O1)C(OC(=O)CC)C(O)[C@H]1C(C)(C)CC[C@H](O)C12C (some centres undefined)	15 µM	67%	1.07%
